Screening results from PubChem BioAssay.
DNMT1 inh = human DNMT1 methyltransferase inhibitors, primary screen, biochemical, molecular beacon, fluorescence, HinP1I cleavage, uHTS | DNA (cytosine-5)-methyltransferase 1 (Homo sapiens), P26358 | inhibition (reported as % activation of signal), % at 10 µM | 360,000 compounds, 0.83% hits | AID 588458, 2011; in the data active = inhibition above about 50%
Rpn11 inh = Rpn11 (PSMD14) deubiquitinase inhibitors, primary screen, biochemical, fluorescence polarization, uHTS; 26S proteasome non-ATPase regulatory subunit 14 (Homo sapiens), O00487; human 26S proteasome, Ub4-pepOG fluorescence polarization; 20S core pre-blocked with epoxomicin; inhibition, % at 20 µM; 360,000 compounds, 0.59% hits;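 active = inhibition at 20 µM, scaled to each plate's controls, above about 33%, limit read from the data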
Target sequence (O00487 whole entry, looked up): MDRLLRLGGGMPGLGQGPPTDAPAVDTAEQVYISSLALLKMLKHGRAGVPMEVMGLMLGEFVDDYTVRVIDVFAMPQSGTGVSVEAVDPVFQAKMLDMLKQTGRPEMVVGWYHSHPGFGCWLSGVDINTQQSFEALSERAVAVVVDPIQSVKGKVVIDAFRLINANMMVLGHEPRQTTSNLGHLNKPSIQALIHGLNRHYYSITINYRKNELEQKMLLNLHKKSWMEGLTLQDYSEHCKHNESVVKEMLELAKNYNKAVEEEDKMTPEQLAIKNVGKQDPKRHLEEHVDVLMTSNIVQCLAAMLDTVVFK
STEP inh = STEP phosphatase inhibitors, primary screen, biochemical, fluorescence intensity, uHTS | AID 588621, 2011 | inhibition, % at 20 µM | recombinant STEP, OMFP fluorogenic substrate | Tyrosine-protein phosphatase non-receptor type 5 (Homo sapiens), P54829 | 360,000 compounds, 0.25% hits;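 active = inhibition at 20 µM, scaled per plate between control wells, above about 37%, limit read from the data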
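Also added – OMFP at 25 µM · Test system – STEP tyrosine phosphatase · Technique – FITC-channel fluorescence of OMFP product · Schedule – 20 min at room temperature, dark · Evaluation – control-normalized % inhibition with plate pattern correction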
LMPTP block = LMPTP phosphatase inhibitors, primary screen, biochemical, fluorescence intensity, uHTS. recombinant LMPTP-A, OMFP fluorogenic substrate. Low molecular weight phosphotyrosine protein phosphatase (Homo sapiens), P24666. inhibition, % at 20 µM. 360,000 compounds, 0.22% hits;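 active = compounds that cut the enzyme signal by at least half of the control window in the single-dose screen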
Target sequence (P24666 whole entry, looked up): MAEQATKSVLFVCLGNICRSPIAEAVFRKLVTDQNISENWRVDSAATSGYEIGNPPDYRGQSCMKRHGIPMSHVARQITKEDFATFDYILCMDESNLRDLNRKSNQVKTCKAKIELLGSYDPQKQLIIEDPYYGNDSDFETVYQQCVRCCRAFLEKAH
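Test system – LMPTP-A enzyme · Amount – LMPTP-A at 0.625 nM final in the reaction · Buffer or medium – Bis-Tris pH 6.0, DTT, detergent · Reagent – OMFP 400 µM · Doses – single 20 µM dose · Schedule – reaction 50 min, room temperature, dark · Detection – fluorescence intensity of OMFP turnover product · Evaluation – percent inhibition versus substrate-only and uninhibited controls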
SUMO1-SIM PPI = modulators of SUMO1 protein-protein interactions, primary screen, biochemical, uHTS; SUMO1 binding to a labelled peptide, TR-FRET, 1 h; inhibition, % at 20 µM; 360,000 compounds, 0.33% hits; AID 602429, 2012; in the data active = inhibition above about 37%
Target sequence (P63165 whole entry, looked up): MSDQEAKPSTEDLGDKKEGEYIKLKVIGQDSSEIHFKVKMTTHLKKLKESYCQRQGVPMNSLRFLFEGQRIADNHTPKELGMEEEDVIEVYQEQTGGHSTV
Scp1 inh = Scp-1 phosphatase inhibitors, primary screen, biochemical, colorimetric, uHTS; Carboxy-terminal domain RNA polymerase II polypeptide A small phosphatase 1 (Homo …; Recombinant Scp1, phosphopeptide, malachite green phosphate absorbance; inhibition, % at 20 µM; 340,000 compounds, 0.88% hits; AID 493091, 2011;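 active = inhibition above about 50% at 20 µM, limit read from the data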
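assay system = SCP-1 phosphatase catalytic domain, residues 76-261 | buffer or medium = 50 mM Tris acetate pH 5.5, 0.005% Tween-20, 10 mM MgCl2 | incubation = enzyme reaction 45 min at room temperature, colour 5 min, stabilisation 30 min | signal = Phosphate-binding colour reagent, absorbance read at 630 nm | measure = % inhibition at 20 µM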
Scp-1 conf = Scp-1 phosphatase inhibitors, retest, confirmation, biochemical, colorimetric, single concentration | recombinant SCP-1 catalytic domain, phosphate release, malachite green absorbance | inhibition, % at 20 µM | 2,500 compounds, 61% hits | AID 540281, 2011 | shares compounds with Scp1 inh
Scp-1 MG ctr = colorimetric readout interference by compounds, confirmation, artefact control for Scp-1 inhibitor project, biochemical, single concentration; shares compounds with Scp1 inh; Colorimetric interference counterscreen, malachite green absorbance 630 nm; apparent inhibition (interference), % at 20 µM; 2,500 tested, under 10 active;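 note: compounds added after enzyme reaction finished so only phosphate colour detection is probed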
Scp-1 Tm shift = Scp-1 binding by thermal shift, confirmation, orthogonal assay for Scp-1 inhibitor project, biophysical, differential scanning fluorimetry | shares compounds with Scp1 inh | Recombinant SCP1, Sypro Orange thermal shift Tm | thermal shift relative to vanadate control, % at 40 µM | 1,500 compounds, 25% hits | AID 540329, 2011;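 active = substances whose mean melting-temperature shift, as a percentage of the reference inhibitor's shift, reaches about 5.3%, limit read from the data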
Each line names hits and unclear results; the compound was inactive in the other large screens (follow-up assays come after a bar, where shown). An excerpt weighted towards active compounds, which were near 2.3% of everything screened.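 Rule for the calls, unless noted: active = inhibition of at least 30% at 20 µM; inactive = the rest.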

CC(N)c1ccc(Cl)cc1Cl (configuration not stated)	none
O=c1c2c(nc3cc(-c4ccc(Cl)cc4)[nH]n13)CCS2	LMPTP block 61, Scp1 inh 84 | Scp-1 conf 31 | Scp-1 MG ctr inactive | Scp-1 Tm shift inactive
CCOC(=O)c1cnc2c(C)c(-c3ccccc3)[nH]n2c1=O	Scp1 inh 69 | Scp-1 conf inactive | Scp-1 MG ctr inactive
O=C(Nc1cccc([N+](=O)[O-])c1)c1cnccn1	Scp1 inh 58 | Scp-1 conf 56 | Scp-1 MG ctr inactive | Scp-1 Tm shift 6.4
CCCCN(CCCC)CCNC(=O)CN1C(=O)COc2ccc(S(=O)(=O)N3CCC(C)CC3)cc21	none
CCc1ccc(N2CC(C(=O)Nc3cccc(S(=O)(=O)N4CCCC4)c3)CC2=O)cc1 (configuration not stated)	none
CC1C(=O)Nc2ccc(S(=O)(=O)NCc3ccc(Cl)cc3)cc2NC1=O (configuration not stated)	none | Scp-1 conf inactive | Scp-1 MG ctr inactive
COc1cc(/C=C2\SC(=S)N(CC(=O)O)C2=O)ccc1OC(=O)c1ccco1	none
C[C@H]1CN([C@@H](C)CO)C(=O)c2cccc(NC(=O)c3ccncc3)c2O[C@H]1CN(C)C(=O)Nc1ccccc1	Scp1 inh 95.3 | Scp-1 conf 72.1 | Scp-1 MG ctr inactive | Scp-1 Tm shift inactive
C/C(N)=C(/C#N)C(=O)CSc1nc2ccccc2[nH]1	Scp1 inh 69 | Scp-1 conf 51 | Scp-1 MG ctr inactive | Scp-1 Tm shift inactive
CCCCNC(=O)c1ccc2nc(-c3ccco3)c(-c3ccco3)nc2c1	DNMT1 inh 81, SUMO1-SIM PPI 40, Scp1 inh 53 | Scp-1 conf 51 | Scp-1 MG ctr inactive | Scp-1 Tm shift 13
Fc1ccc(-c2n[nH]c(=S)c3ccccc23)cc1	none
CCC(C)(NC(=O)c1ccc2c(c1)OCO2)C(=O)NC1CCCCC1 (configuration not stated)	none
COc1ccc(OCc2cc(C(=O)N(C)C3CCOCC3)no2)c2ccccc12	none
CC[N+](C)(CC)CCC(c1ccccc1)C1CCCCC1 (configuration not stated)	Scp1 inh 96.4 | Scp-1 conf 96.5 | Scp-1 MG ctr inactive | Scp-1 Tm shift inactive
NS(=O)(=O)c1ccc(CCNC(=O)c2ccc3nccnc3c2)cc1	LMPTP block 55, Scp1 inh 99 | Scp-1 conf 76 | Scp-1 MG ctr inactive | Scp-1 Tm shift inactive
CCOc1cccc2cc(C(=O)NCc3ccc(OC)cc3)c(=N)oc12	none
Cc1ccc(S(=O)(=O)NCc2ccccn2)cc1C	none
O=C(COC(=O)/C=C/c1ccco1)NCCN1C(=O)CSC1=O	Scp1 inh 65.2 | Scp-1 conf inactive | Scp-1 MG ctr inactive
COc1ccc(C(CNC(=O)C2COc3ccccc3O2)N2CCCC2)cc1 (configuration not stated)	none
CN1CCc2c(sc(/N=C/c3c[nH]c4ccccc34)c2C#N)C1	none (not shown: Rpn11 inh)
CC(C)Oc1ccc(S(=O)(=O)N2CCOCC2)cc1NC(=O)c1ccc(Cl)c(S(=O)(=O)N2CCOCC2)c1	none (no result: Scp1 inh)
COc1cc(C)c(S(=O)(=O)NOCc2ccccc2)c(C)c1C	none
Cc1cccc(C(=O)Nc2ccc(NC(=O)CN3CCOCC3)cc2)c1	none
CCN1C(=O)[C@H]2[C@H]3CN=C(SCc4ccc(C)cc4)N3[C@@](C)(C(=O)OC)[C@H]2C1=O	none
NC(=O)C[n+]1cccc2ccccc21	Scp1 inh 98.5 | Scp-1 conf inactive | Scp-1 MG ctr inactive
CN1/C(=C/c2cccc[n+]2CCO)Sc2ccccc21	Scp1 inh 103 | Scp-1 conf inactive | Scp-1 MG ctr inactive
Cc1[nH]c2ccccc2c1/C=N/Nc1ccccc1[N+](=O)[O-]	none
CC(/C=C/c1ccco1)=N\NC(=O)c1cc(Cl)ccc1O	Scp1 inh 54.2 | Scp-1 conf 67.8 | Scp-1 MG ctr inactive | Scp-1 Tm shift 15.8
Cc1ccccc1C(=O)NN1C(=O)CSC1=S	none
CCCn1c(N2CCN(CC(=O)c3c[nH]c4ccccc34)CC2)nc2c1c(=O)[nH]c(=O)n2C	Scp1 inh 99 | Scp-1 conf inactive | Scp-1 MG ctr inactive
CC(C)[C@H](NC(=O)N1CC(=O)Nc2ccccc21)C(=O)N[C@H](Cc1ccccc1)C(=O)O	none
Cc1ccc(/C=C2\SC(=S)N(CCC(=O)NNC(=O)c3ccccc3O)C2=O)cc1	none
Cc1cc(C)c(OCC(O)CN2CCN(C(=O)c3ccccc3)CC2)c(C)c1 (configuration not stated)	none
COc1ccccc1-c1nc2s/c(=C\c3cccs3)c(=O)n2n1	none
Clc1nc(Cl)nc(-c2cn(-c3ccccc3)c3ccccc23)n1	Scp1 inh 91 (no result: DNMT1 inh, Rpn11 inh, STEP inh, LMPTP block, SUMO1-SIM PPI) | Scp-1 conf 72 | Scp-1 MG ctr inactive | Scp-1 Tm shift inactive
CCCCN1C(=O)C(CC(=O)NC2CC2)CC(C(=O)N2CCOCC2)=C1C (configuration not stated)	none (no result: Scp1 inh)
Fc1cc(F)c(NC(=S)N2CCOCC2)c(F)c1	Scp1 inh 95 | Scp-1 conf inactive | Scp-1 MG ctr inactive
O=C(Nc1ccc(F)cc1)c1cccc(N2C(=O)c3ccccc3C2=O)c1	Scp1 inh 82 | Scp-1 conf 55 | Scp-1 MG ctr inactive | Scp-1 Tm shift inactive
